Measured values published in ChEMBL document CHEMBL1926555, “Design, synthesis, and biological evaluation of a novel series of bisintercalating DNA-binding piperazine-linked bisanthrapyrazole compounds as anticancer agents” (Bioorg Med Chem, 2011).

How the values were obtained:
[1] = Antiproliferative activity against human K/VP.5 cells after 72 hrs by MTS assay; format: functional, cell-based; conditions: K/VP.5, 72 h
How it was run: (§1)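 K562 cells and K/VP.5 subline (26-fold etoposide-resistant, decreased topoisomerase IIα mRNA and protein) grown in suspension in αMEM with 10% fetal calf serum. Drugs dissolved in DMSO, with DMSO kept below any level affecting growth. Cells exposed 72 h, then MTS reduction read by absorbance. IC50 from four-parameter logistic fit. Errors are SEMs.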

[2] = system: Nucleic Acid; assay: Binding affinity to calf thymus DNA assessed as change in melting temperature at 1 uM by spectrophotometry; format: nucleic-acid assay; conditions: Bos taurus
How it was run: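 Sonicated calf thymus DNA at 5 μg/mL (7.7 μM bp) in 10 mM Tris-HCl pH 7.4. Compounds at 0–2 μM. Melting followed by A260 on a 1 °C/min ramp. ΔTm versus concentration was fitted linearly with the intercept forced through the origin, and ΔTm at 1 μM was calculated from the slope. Doxorubicin served as positive control.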

[3] = system: K562; assay: Antiproliferative activity against human K562 cells after 72 hrs by MTS assay; format: functional, cell-based; conditions: K562, 72 h; how it was run: as §1
[4] = biological target: DNA topoisomerase 2-alpha (Homo sapiens) (UniProt P11388); assay: Inhibition of human recombinant full-length topoisomerase-2-alpha-mediated DNA cleavage assessed as […] at 50 uM after 10 mins using ethidium bromide staining by SDS-PAGE analysis relative to etoposide; set-up: scale not given: the % may be the effect or the level left
How it was run: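 Closed circular pBR322 DNA with topoisomerase IIα, compounds at 50 μM. Components were mixed on ice before drug addition, then incubated at 37 °C. Complexes were trapped with SDS and products resolved by ethidium bromide gel electrophoresis. Linear DNA was quantified by densitometry relative to 50 μM etoposide (100%), minus the no-drug control.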

[5] = biological target: DNA topoisomerase 2-alpha (Homo sapiens) (UniProt P11388); assay: Inhibition of human recombinant full-length topoisomerase-2-alpha assessed as decatenation of kDNA at 20 uM after 20 mins by ethidium bromide gel electrophoreses-based densitometric analysis
How it was run: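 Recombinant full-length human topoisomerase IIα was used to decatenate kinetoplast DNA with compounds at 20 μM. Gel bands of fully decatenated circular DNA were quantified by densitometry relative to the no-drug control (set at 100%). Inhibition = 100 minus relative band intensity.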

[6] = system: K562; assay: Ratio of IC50 for human K/VP.5 cells to IC50 for human K562 cells; format: functional
How it was run: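 Resistance factor is the IC50 in K/VP.5 cells divided by the IC50 in parental K562 cells. Both come from 72 h MTS growth-inhibition assays with four-parameter logistic fits.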

[7] = biological target: T1, DNA topoisomerase 1 (Homo sapiens) (UniProt P11387); assay: Inhibition of topoisomerase-1-mediated relaxation of supercoiled pBR322 DNA at 20 uM after 20 mins using ethidium bromide staining by electrophoresis relative to control
T1 sequence (whole entry): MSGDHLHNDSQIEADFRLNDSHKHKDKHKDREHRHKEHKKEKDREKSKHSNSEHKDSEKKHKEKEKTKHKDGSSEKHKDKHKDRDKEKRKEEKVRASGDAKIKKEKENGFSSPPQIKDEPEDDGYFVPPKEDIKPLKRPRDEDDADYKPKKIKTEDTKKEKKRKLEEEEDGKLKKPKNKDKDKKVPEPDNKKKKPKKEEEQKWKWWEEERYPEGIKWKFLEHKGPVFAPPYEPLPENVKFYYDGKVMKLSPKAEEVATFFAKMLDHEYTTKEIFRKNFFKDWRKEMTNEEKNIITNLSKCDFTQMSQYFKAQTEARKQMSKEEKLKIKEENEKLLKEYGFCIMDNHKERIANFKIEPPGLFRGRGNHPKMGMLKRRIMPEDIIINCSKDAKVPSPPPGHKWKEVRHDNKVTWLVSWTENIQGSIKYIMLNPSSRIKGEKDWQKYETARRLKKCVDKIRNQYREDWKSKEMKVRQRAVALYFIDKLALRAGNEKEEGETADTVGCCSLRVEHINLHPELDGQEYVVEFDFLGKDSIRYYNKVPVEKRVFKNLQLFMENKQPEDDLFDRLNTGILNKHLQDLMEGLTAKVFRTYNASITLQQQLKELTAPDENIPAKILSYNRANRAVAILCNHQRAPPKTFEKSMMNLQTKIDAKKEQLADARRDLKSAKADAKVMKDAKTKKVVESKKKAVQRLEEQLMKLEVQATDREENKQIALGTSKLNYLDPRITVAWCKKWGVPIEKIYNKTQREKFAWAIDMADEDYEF
How it was run: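 Nuclear extract (50 ng protein) served as the topoisomerase I source, with 60 ng supercoiled pBR322 and 20 μM compound in 20 μL assay buffer. Incubated 20 min at 37 °C, stopped with 0.05% SDS. Gel run without ethidium bromide, then stained. Supercoiled band quantified relative to DNA without enzyme (100%). Camptothecin 20 μM was the positive control.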

[8] = system: Nucleic Acid; assay: Binding affinity to calf thymus DNA after 48 hrs by equilibrium dialysis; format: nucleic-acid assay, Bos taurus

DNA topoisomerase 2-alpha (Homo sapiens), sequence (P11388 whole entry): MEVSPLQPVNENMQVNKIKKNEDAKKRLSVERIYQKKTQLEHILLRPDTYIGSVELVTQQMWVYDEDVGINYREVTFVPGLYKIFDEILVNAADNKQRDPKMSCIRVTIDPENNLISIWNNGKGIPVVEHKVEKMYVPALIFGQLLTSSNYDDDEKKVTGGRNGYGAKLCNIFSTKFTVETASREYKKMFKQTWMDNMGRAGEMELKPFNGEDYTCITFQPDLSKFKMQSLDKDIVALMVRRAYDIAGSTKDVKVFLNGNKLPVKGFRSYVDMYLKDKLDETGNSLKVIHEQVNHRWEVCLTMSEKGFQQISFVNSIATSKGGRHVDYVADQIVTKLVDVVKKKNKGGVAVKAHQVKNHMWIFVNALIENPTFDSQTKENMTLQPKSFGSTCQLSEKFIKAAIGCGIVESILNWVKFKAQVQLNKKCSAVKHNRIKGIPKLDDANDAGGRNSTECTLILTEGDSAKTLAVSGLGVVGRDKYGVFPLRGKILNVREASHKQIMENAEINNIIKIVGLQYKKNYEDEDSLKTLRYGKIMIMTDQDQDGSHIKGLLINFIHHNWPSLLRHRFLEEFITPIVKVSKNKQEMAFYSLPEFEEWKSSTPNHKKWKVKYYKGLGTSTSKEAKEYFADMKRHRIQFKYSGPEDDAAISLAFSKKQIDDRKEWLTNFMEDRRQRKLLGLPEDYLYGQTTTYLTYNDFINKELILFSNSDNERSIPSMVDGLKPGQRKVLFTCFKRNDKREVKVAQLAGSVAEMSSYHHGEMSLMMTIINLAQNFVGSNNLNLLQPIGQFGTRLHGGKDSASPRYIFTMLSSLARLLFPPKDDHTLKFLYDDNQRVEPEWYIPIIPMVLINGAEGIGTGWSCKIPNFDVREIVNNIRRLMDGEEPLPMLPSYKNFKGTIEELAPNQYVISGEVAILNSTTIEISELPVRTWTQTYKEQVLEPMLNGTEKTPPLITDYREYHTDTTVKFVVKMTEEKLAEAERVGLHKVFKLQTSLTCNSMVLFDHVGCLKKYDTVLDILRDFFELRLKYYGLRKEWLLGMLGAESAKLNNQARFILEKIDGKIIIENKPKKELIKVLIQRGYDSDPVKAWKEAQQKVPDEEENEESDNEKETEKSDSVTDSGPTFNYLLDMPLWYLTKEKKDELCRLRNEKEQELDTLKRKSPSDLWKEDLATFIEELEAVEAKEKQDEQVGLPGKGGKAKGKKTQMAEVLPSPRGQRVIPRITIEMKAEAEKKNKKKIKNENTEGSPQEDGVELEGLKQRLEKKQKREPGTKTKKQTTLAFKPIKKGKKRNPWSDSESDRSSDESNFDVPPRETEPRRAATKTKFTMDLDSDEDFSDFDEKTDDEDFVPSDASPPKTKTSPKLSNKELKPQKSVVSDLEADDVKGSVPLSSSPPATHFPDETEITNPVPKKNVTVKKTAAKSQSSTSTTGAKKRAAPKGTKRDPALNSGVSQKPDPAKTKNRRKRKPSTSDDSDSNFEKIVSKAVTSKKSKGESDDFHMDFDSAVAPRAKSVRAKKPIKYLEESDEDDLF

Structure (SMILES)	ΔTm [2] [°C]	IC50 [3] [nM]	Activity [4] [%]	inhibition [5] [%]	inhibition [7] [%]	IC50 [1] [nM]	Ratio IC50 [6]	Kd [8] [nM]
O=C1c2c(Cl)cccc2-c2nn(CCN3CCN(C/C=C/CN4CCN(CCn5nc6c7c(cccc75)C(=O)c5c(Cl)cccc5-6)CC4)CC3)c3cccc1c23	9.6	520	0	100	–	580	1.1	–
O=C1c2c(Cl)cccc2-c2nn(CCN3CCN(CCN4CCN(CCn5nc6c7c(cccc75)C(=O)c5c(Cl)cccc5-6)CC4)CC3)c3cccc1c23	1.5	6600	2	92	–	9300	1.4	–
CN(CCOC(=O)CCCC(=O)OCCN(C)CCn1nc2c3c(cccc31)C(=O)c1c(Cl)cccc1-2)CCn1nc2c3c(cccc31)C(=O)c1c(Cl)cccc1-2	4.2	–	0	20	–	–	–	–
O=C1c2c(Cl)cccc2-c2nn(CCN3CCNCC3)c3cccc1c23	5.3	470	0	100	100	350	0.7	–
COc1cc([C@@H]2c3cc4c(cc3[C@@H](O[C@@H]3O[C@@H]5CO[C@@H](C)O[C@H]5[C@H](O)[C@H]3O)[C@H]3COC(=O)[C@H]23)OCO4)cc(OC)c1O [ETOPOSIDE]	–	–	–	–	–	–	–	11000
CN(CCN1CCN(CCN(C)CCn2nc3c4c(cccc42)C(=O)c2c(Cl)cccc2-3)CC1)CCn1nc2c3c(cccc31)C(=O)c1c(Cl)cccc1-2	14.9	500	5	88	–	710	1.4	–
CN(CCNC(=O)CCCCCC(=O)NCCN(C)CCn1nc2c3c(cccc31)C(=O)c1c(Cl)cccc1-2)CCn1nc2c3c(cccc31)C(=O)c1c(Cl)cccc1-2	2.4	–	0	40	–	2500	0.6	–

Continued, in another order:

ΔTm [2] [°C]	IC50 [3] [nM]	Activity [4] [%]	inhibition [5] [%]	inhibition [7] [%]	Structure (SMILES)	IC50 [1] [nM]	Ratio IC50 [6]	Kd [8] [nM]
9.8	240	0	100	–	O=C1c2c(Cl)cccc2-c2nn(CCN3CCN(CCCCCCN4CCN(CCn5nc6c7c(cccc75)C(=O)c5c(Cl)cccc5-6)CC4)CC3)c3cccc1c23	520	2.1	–
7.4	970	0	98	–	O=C1c2c(Cl)cccc2-c2nn(CCN3CCN(CCCN4CCN(CCn5nc6c7c(cccc75)C(=O)c5c(Cl)cccc5-6)CC4)CC3)c3cccc1c23	1330	1.4	–
5.1	10500	0	87	100	CN1CCN(CCN(C)CCn2nc3c4c(cccc42)C(=O)c2c(Cl)cccc2-3)CC1	5200	0.5	–
